What was measured:
[1] = Inhibition of lipoxygenase using linoleic acid as substrate at 0.5 mM after 10 mins preincubation
Summary of the method: (§1)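 Purified lipoxygenase (600 units per well) in 100 mM sodium phosphate buffer pH 8.0, with test compound. Pre-read at 234 nm, preincubated 10 min at 25 °C, then started with linoleic acid. Absorbance change at 234 nm read after 6 min. Percent inhibition tested at 0.5 mM. IC50 obtained from dilutions of compounds exceeding 50% inhibition. Triplicates, mean ± SEM.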

[2] = Inhibition of lipoxygenase using linoleic acid as substrate after 10 mins preincubation; summary of the method: as §1

| inhibition [1] [%] | IC50 [2] [µM] | SMILES |
| --- | --- | --- |
| 97 | 232 | Cc1ccc(S(=O)(=O)Nc2ccc(C(=O)OCC#N)cc2)cc1 |
| 99.4 | 61.4 | CCCCN(c1ccc(C(=O)O)cc1)S(=O)(=O)c1ccc(C)cc1 |
| 88.5 | 189 | COC(=O)c1ccc(N(C)S(=O)(=O)c2ccc(C)cc2)cc1 |
| 98.7 | 15.8 | CC(C)=CCN(c1ccc(C(=O)O)cc1)S(=O)(=O)c1ccc(C)cc1 |
| 97.6 | 231 | CCOC(=O)c1ccc(N(CC)S(=O)(=O)c2ccc(C)cc2)cc1 |
| 98.1 | 176 | Cc1ccc(S(=O)(=O)N(C(=O)c2ccc(Cl)cc2)c2ccc(C(=O)O)cc2)cc1 |
| 96.2 | 219 | C=CCN(c1ccc(C(=O)O)cc1)S(=O)(=O)c1ccc(C)cc1 |
| 99 | 91.7 | Cc1ccc(S(=O)(=O)N(C(=O)c2ccccc2)c2ccc(C(=O)O)cc2)cc1 |
| – | 22.4 | O=c1cc(-c2ccccc2)oc2cc(O)c(O)c(O)c12 [BAICALEIN] |
| 21.9 | > 600 | Cc1ccc(S(=O)(=O)N(CCCl)c2ccc(C(=O)O)cc2)cc1 |
| 26.9 | > 600 | Cc1ccc(S(=O)(=O)N(C/C=C/c2ccccc2)c2ccc(C(=O)OC/C=C/c3ccccc3)cc2)cc1 |
| 85.1 | 59.1 | Cc1ccc(S(=O)(=O)N(Cc2ccccc2)c2ccc(C(=O)O)cc2)cc1 |
| 40 | > 500 | CCCN(c1ccc(C(=O)O)cc1)S(=O)(=O)c1ccc(C)cc1 |
| 98.6 | 68.6 | CCCCCN(c1ccc(C(=O)O)cc1)S(=O)(=O)c1ccc(C)cc1 |
| 99.4 | 139 | Cc1ccc(S(=O)(=O)Nc2ccc(C(=O)O)cc2)cc1 |

| SMILES | inhibition [1] [%] | IC50 [2] [µM] |
| --- | --- | --- |
| O=c1c(O)c(-c2ccc(O)c(O)c2)oc2cc(O)cc(O)c12 [QUERCETIN] | – | 37.1 |
